In ChEMBL document CHEMBL4145461, “Novel non-sulfonamide 5-HT6 receptor partial inverse agonist in a group of imidazo[4,5-b]pyridines with cognition enhancing properties” (Eur J Med Chem, 2018):

Tests used:
[1] = molecular target: Cytochrome P450 3A4 (Homo sapiens, UniProt P08684); test: Inhibition of CYP3A4 (unknown origin) at 0.025 to 25 uM after 2 hrs by firefly luciferase-luminescence based P450-glo assay; assay type: ADME
Summary of the method: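 Recombinant CYP3A4 or CYP2D6 incubated 2 h with test compound (0.025–25 μM final) and an isoform-specific luciferin derivative. Firefly luciferase then added, and luminescence is proportional to D-luciferin formed. Reference inhibitors: ketoconazole (CYP3A4) and quinidine (CYP2D6, 0.1–100 nM).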

[2] = molecular target: T1, alpha-1 adrenergic receptor (Rattus norvegicus, UniProt P15823+P23944+P43140); test: Displacement of [3H]prazosin from rat brain alpha-1 adrenergic receptor at 1 uM after 60 mins by scintillation counting relative to control; conditions: rat brain alpha-1 adrenergic receptor preparation, probe [3H]prazosin
T1 sequence (P15823 whole entry): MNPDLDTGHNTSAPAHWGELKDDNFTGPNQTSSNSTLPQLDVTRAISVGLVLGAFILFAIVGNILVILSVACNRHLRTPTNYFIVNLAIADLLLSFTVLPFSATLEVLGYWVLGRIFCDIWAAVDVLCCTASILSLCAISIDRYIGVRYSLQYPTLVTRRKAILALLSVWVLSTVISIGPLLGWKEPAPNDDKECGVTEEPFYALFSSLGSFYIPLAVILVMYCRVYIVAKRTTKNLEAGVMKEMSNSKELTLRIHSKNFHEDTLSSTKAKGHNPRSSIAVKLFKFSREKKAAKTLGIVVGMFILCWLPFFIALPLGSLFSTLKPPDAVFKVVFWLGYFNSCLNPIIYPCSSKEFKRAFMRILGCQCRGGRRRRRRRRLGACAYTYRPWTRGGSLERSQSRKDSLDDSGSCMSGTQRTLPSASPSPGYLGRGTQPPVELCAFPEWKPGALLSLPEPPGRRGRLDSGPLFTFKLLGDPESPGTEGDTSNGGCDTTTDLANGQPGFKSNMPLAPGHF
T1 sequence (P23944 whole entry): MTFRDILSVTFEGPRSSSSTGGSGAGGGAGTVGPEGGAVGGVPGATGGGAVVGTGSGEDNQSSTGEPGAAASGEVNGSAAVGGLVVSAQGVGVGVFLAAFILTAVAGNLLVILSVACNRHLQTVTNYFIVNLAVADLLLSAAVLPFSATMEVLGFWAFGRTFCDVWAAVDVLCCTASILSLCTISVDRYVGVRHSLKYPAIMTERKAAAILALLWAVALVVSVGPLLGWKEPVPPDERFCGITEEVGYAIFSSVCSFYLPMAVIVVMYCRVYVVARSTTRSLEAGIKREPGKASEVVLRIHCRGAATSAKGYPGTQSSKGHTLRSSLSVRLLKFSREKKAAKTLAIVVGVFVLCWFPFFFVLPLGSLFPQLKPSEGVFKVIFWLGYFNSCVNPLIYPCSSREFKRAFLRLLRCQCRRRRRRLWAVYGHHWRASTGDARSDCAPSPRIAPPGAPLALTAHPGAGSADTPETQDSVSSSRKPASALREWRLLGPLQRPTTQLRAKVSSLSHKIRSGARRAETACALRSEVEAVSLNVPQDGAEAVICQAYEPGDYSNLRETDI
T1 sequence (P43140 whole entry): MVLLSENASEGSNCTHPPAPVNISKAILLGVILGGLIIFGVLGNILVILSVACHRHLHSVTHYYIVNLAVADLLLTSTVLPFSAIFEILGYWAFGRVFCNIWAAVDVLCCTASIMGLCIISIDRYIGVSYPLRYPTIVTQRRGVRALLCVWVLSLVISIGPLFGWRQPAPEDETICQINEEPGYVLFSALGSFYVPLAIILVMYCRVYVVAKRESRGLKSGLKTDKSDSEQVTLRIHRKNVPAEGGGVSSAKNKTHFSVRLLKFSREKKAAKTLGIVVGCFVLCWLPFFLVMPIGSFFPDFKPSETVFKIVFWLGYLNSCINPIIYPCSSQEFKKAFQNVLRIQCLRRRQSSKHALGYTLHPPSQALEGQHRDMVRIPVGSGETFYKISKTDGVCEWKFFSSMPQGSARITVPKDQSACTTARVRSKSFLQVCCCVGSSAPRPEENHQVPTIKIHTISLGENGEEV

[3] = molecular target: D(2) dopamine receptor (Homo sapiens, UniProt P14416); test: Displacement of [3H]-Raclopride from human dopamine D2L receptor expressed in HEK293 cell membranes after 1 hr by microbeta counting method
D(2) dopamine receptor, sequence (P14416 whole entry): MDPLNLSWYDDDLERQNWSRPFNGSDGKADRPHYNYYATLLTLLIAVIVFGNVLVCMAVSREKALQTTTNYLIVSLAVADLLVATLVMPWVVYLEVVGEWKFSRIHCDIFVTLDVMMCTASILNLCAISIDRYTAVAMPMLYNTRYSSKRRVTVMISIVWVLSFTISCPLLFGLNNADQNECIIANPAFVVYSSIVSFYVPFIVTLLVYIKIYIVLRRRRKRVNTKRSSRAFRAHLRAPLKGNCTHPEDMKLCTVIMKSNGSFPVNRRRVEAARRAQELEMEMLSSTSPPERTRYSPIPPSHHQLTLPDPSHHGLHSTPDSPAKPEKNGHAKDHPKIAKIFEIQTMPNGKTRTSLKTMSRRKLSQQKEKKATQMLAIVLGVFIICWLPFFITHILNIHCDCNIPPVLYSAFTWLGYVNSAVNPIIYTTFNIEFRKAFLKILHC
Summary of the method: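 HEK293 (5-HT1A, 5-HT6, 5-HT7b, D2L) or CHO-K1 (5-HT2A) membranes, all Tris–HCl with 4 mM MgCl2 plus receptor-specific EDTA/pargyline/ascorbate (D2L adds NaCl, KCl, CaCl2). Nonspecific binding: 10 μM 5-HT (5-HT1A, 5-HT7), chlorpromazine (5-HT2A), methiothepine (5-HT6), haloperidol (D2L). Triplicate, 7–8 concentrations (10⁻¹¹–10⁻⁴ M), filtration; Ki via Cheng–Prusoff, mean of three experiments. Incubation 1 h 37 °C; 5-HT1A 1 h and 5-HT2A 1.5 h, room temperature.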

Cytochrome P450 3A4, sequence (P08684 whole entry, canonical isoform): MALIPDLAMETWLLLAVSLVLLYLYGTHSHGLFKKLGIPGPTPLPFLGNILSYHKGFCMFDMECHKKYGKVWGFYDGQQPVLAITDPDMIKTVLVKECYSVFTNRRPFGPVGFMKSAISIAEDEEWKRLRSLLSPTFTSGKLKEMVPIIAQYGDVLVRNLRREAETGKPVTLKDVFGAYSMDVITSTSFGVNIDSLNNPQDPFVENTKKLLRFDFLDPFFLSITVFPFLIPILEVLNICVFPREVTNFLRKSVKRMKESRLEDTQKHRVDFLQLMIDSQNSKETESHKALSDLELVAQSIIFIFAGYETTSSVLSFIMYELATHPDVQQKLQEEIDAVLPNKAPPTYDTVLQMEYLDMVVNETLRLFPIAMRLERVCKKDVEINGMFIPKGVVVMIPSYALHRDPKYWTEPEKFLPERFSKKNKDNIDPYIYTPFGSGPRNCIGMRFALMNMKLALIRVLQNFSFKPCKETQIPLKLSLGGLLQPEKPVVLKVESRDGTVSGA

For CCc1nc2c(N3CCNCC3)ccnc2n1Cc1cccc(F)c1, the “inhibition (INH)” value [1] was “Not Active”, the inhibition at 1 h, 1 µM [2] was 0.2% and the Ki [3] was 3.48 µM.
